MT1-MMP act inh: MT1-MMP (human) activation inhibition. P50281. HT1080 RFP-PRO-GFP cells, GFP/RFP ratio fluorescence, overnight; percent of plate control window, DMSO zero. GFP/RFP ratio change, % at 20 µM. hit rate 0.061% among 360,000. AID 651647;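 active = GFP/RFP ratio change of at least 30% with cell ATP level not reduced by more than half and red fluorescence within 50% of control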
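Assay system: HT1080 RFP-PRO-GFP cells. Benchmarks: DMSO vehicle wells and RFP-L50D-GFP reporter cell wells. Times: overnight cell settling, then overnight compound exposure, 37 °C, 5% CO2. Compound: 20 µM single dose, 1% DMSO. Read-out basis: GFP/RFP fluorescence ratio.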
Cneo AK release: Cryptococcus neoformans lysis via adenylate kinase release; lysis activity, % at 15 µM; AID 651654; hit rate 0.2% among 360,000; C. neoformans lysis, adenylate kinase release luminescence, 4 h; normalised: neutral wells 0, clomiphene wells 100;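 active = mean lysis activity across replicates of at least 80%, whatever share of replicates individually reach that level; inactive = mean lysis activity below 80%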
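Schedule: static 4 h at 37 °C with compound, 1 h detection; system: C. neoformans cells; benchmarks: Clomiphene as positive control; buffer or medium: fresh YPD medium; measure: luminescence rise reflecting yeast cell lysis; measured by: luminescent adenylate kinase detection reagent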
SKN-1 inh: blocks SKN-1 activity in C. elegans. C. elegans VP596 Pgst-4::GFP/RFP ratio, acrylamide-induced, 24 h. inhibition, % at 21.8 µM. hit rate 0.49% among 360,000;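 active = interference check ratio from 0.5 to 1.5 plus GFP to RFP signal ratio inhibition reaching or exceeding a fixed threshold, cut at about 30% in these data, passing the limit was not always enough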
DAGLB inh: diacylglycerol lipase beta (human) inhibition | Q8NCG7 | HEK293T DAGLB membrane lysate, EnzChek fluorogenic substrate | inhibition, % at 5.17 µM | hit rate 0.059% among 340,000; in the data active = inhibition above about 34%
Target sequence (Q8NCG7 whole entry, looked up): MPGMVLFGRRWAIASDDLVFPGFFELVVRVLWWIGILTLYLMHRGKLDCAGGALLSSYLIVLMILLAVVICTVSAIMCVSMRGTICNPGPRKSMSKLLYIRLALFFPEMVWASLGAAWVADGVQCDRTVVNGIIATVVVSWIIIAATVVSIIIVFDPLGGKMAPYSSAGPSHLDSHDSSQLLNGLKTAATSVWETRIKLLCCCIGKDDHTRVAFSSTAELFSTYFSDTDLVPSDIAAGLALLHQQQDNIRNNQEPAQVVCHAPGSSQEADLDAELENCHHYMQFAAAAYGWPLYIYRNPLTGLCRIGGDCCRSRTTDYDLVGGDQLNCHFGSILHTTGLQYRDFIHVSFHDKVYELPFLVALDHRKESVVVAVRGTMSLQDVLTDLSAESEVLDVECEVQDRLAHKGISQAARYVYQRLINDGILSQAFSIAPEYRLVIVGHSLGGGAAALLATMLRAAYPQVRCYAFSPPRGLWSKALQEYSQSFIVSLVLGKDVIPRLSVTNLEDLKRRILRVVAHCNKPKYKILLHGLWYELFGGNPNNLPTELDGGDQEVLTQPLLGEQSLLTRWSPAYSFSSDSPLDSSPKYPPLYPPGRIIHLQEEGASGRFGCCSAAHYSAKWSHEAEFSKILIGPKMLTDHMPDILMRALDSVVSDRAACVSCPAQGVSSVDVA
rRNA inh HTS: inhibits bacterial ribosomal RNA function over humanized ribosomes; GFP signal change (wild-type ribosome), % (test concentration not listed); E. coli WT GFP vs humanized-ribosome RFP mutants, fluorescence, 24 h; stronger effect = lower value; DMSO median 0, no signal -100; hit rate 1.6% among 350,000;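 active = significant combined selectivity score with lowered wild-type GFP, culture density cut under 30%, mutant RFP and density less affected; inactive = any of these conditions unmet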
hiPSC survival: hiPSC single-cell survival enhancement. survival enhancement, % at 20 µM. hit rate 0.044% among 360,000. ATPlite luminescence; 100% = ROCK inhibitor wells, 0% = DMSO. AID 602274; in the data active = survival enhancement above about 18%;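 also: cells exposed to compounds for 16 hours before the ATP read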
Of the large screens only hits and unclear results are named; the others gave an inactive call. Rows were chosen to be rich in hits. Some 1.8% of all compounds tested hit in one or more screens of this group.

C[C@@H]1CCCCO[C@@H](CN(C)CC2CCCCC2)[C@@H](C)CN([C@@H](C)CO)C(=O)c2cc(NC(=O)Nc3cccc4ccccc34)ccc2O1	none (no result: MT1-MMP act inh, SKN-1 inh, DAGLB inh, hiPSC survival)
Cc1nn(-c2ccccc2)c2c1C1(C(=O)N3c4c(cccc41)C(C)CC3(C)C)C(C#N)=C(N)O2 (stereo not drawn)	rRNA inh HTS -46
S=c1[nH]nc([C@@H]2C[C@H]2c2ccccc2)n1-c1ccccc1	none (no result: rRNA inh HTS)
N#Cc1ccc(-c2nc3ccc(Br)cn3c2Cc2ccsc2)cc1	none (no result: DAGLB inh)
Cn1cnc(S(=O)(=O)N[C@@H]2C=C[C@H](CC(=O)NCC3CCCCC3)O[C@H]2CO)c1	none (no result: MT1-MMP act inh, SKN-1 inh, DAGLB inh, hiPSC survival)
COc1ccc(-c2cn(-c3ccc(C)cc3)c(=O)n2CC(=O)Nc2ccc(OC)cc2OC)cc1	SKN-1 inh 37.9 (no result: rRNA inh HTS)
COCC(=O)N(C)C[C@@H]1Oc2ncc(C#C[C@@H](C)O)cc2C(=O)N([C@H](C)CO)C[C@@H]1C	none (no result: MT1-MMP act inh, SKN-1 inh, DAGLB inh, hiPSC survival)
Cc1cc2cc(CNC(=O)c3cccc([N+](=O)[O-])c3)ccc2n1C	SKN-1 inh 47.0
Cc1ccccc1NC(=O)Nc1nnc([C@@H]2C[C@H](O)[C@@H](CO)O2)s1	none (no result: DAGLB inh)
Clc1ccc(-c2nc3ccc(Br)cn3c2Cc2ccsc2)cc1	rRNA inh HTS -22.9 (no result: DAGLB inh)
C(=N\Nc1nc2ccccc2[nH]1)/c1c[nH]c2ccccc12	none (no result: Cneo AK release, rRNA inh HTS)
COc1ccc(/C=N/Nc2nc3ccccc3[nH]2)c(OC)c1OC	rRNA inh HTS -27.4 (no result: Cneo AK release)
O=C(Nc1ccc2c(c1)[C@@H]1C[C@H](CC(=O)N3CCc4ccccc4C3)O[C@@H](CO)[C@@H]1O2)C1CCC1	none (no result: MT1-MMP act inh, SKN-1 inh, DAGLB inh, hiPSC survival)
C[C@H](CO)N1C[C@H](C)[C@H](CN(C)C(=O)Nc2ccc3c(c2)OCO3)OCCCC[C@H](C)Oc2ccc(NS(=O)(=O)c3cn(C)cn3)cc2C1=O	none (no result: MT1-MMP act inh, SKN-1 inh, DAGLB inh, hiPSC survival)
Cc1oncc1-c1csc(-c2ccccc2)n1	none (no result: Cneo AK release)
Nc1ccc(-n2cnc3cc([N+](=O)[O-])ccc32)cc1	none (no result: rRNA inh HTS)
Cc1ccccc1C(=O)Nc1ccc(C(=O)N/N=C/c2ccc(F)cc2)cc1	none (no result: Cneo AK release)
CC(C)c1nnc(NC(=O)C2CCN(C(=O)Nc3ccc(Cl)cc3)CC2)s1	rRNA inh HTS -23
O=C(/C=C/c1ccccc1Cl)c1ccccc(=O)c1O	none (no result: Cneo AK release, rRNA inh HTS)
Cc1oncc1-c1csc(-c2ccccc2Cl)n1	SKN-1 inh 44.7
C[C@@H]1CN([C@H](C)CO)C(=O)c2cc(NC(=O)Nc3cccc4ccccc34)ccc2O[C@@H](C)CCCCO[C@@H]1CN(C)Cc1ccc2c(c1)OCO2	Cneo AK release 83.6 (no result: MT1-MMP act inh, SKN-1 inh, DAGLB inh, hiPSC survival)
O=C(C[C@@H]1CC[C@@H]2[C@H](COC[C@H](O)CN2S(=O)(=O)c2cccc(Cl)c2)O1)Nc1ccccc1	none (no result: MT1-MMP act inh, SKN-1 inh, DAGLB inh, hiPSC survival)
O=C(Nc1nccs1)c1ccc(-c2ccc([N+](=O)[O-])cc2)o1	none
C[C@@H]1CN([C@@H](C)CO)C(=O)Cc2cc(NC(=O)Nc3ccc4c(c3)OCO4)ccc2O[C@H]1CN(C)C(=O)Nc1ccc2c(c1)OCO2	none (no result: MT1-MMP act inh, Cneo AK release, SKN-1 inh, DAGLB inh, hiPSC survival)
C[C@@H]1CCCCO[C@H](CN(C)CC2CCCCC2)[C@H](C)CN([C@@H](C)CO)C(=O)c2cc(NC(=O)Nc3ccc4c(c3)OCO4)ccc2O1	none (no result: MT1-MMP act inh, SKN-1 inh, DAGLB inh, hiPSC survival)
Cc1ccc2cc3c(NC(=O)c4cccnc4)nn(C)c3nc2c1	SKN-1 inh 40.2 (no result: rRNA inh HTS)
O=S(=O)(Nc1ccc(N2CCCCC2)cc1)c1ccc(F)cc1	rRNA inh HTS -36.2 (no result: DAGLB inh)
Cc1ccc(NC(=S)Nc2ccc3cn[nH]c3c2)c(C)c1	rRNA inh HTS -26 (no result: Cneo AK release)
O=C(CN1C(=O)NC2(CCOc3ccccc32)C1=O)c1ccc(Cl)s1 (stereo not drawn)	rRNA inh HTS -32.1
O=C(N/N=C/C=C\c1ccccc1[N+](=O)[O-])c1ccccn1	none
CO[C@H]1CN(C)C(=O)c2ccc(NC(=O)NC(C)C)cc2OC[C@@H](C)N(C(=O)NC(C)C)C[C@H]1C	none (no result: MT1-MMP act inh, SKN-1 inh, DAGLB inh, hiPSC survival)
O=C(NC1CCCCC1)N[C@H]1C=C[C@@H](CC(=O)N2CCOCC2)O[C@@H]1CO	Cneo AK release 92.9 (no result: MT1-MMP act inh, SKN-1 inh, DAGLB inh, hiPSC survival)
C/C(=N\Nc1nc2ccccc2[nH]1)c1ccc(N2CCOCC2)cc1	rRNA inh HTS -48.4 (no result: Cneo AK release)
CCC(=O)N[C@@H]1C=C[C@H](CC(=O)NCC2CCCCC2)O[C@H]1CO	Cneo AK release 87.1 (no result: MT1-MMP act inh, SKN-1 inh, DAGLB inh, hiPSC survival)
Cc1nc2ccc(NC(=S)NC3CCCCC3)cc2nc1C	rRNA inh HTS -28.4 (no result: Cneo AK release)
